ChEMBL document CHEMBL1140884, “Oligodeoxyribonucleotide-based antagonists for Toll-like receptors 7 and 9” (2009)
Calls of active or inactive are those of the source. The calls are words filed in the database; no cut-off is given here.

Legend:
PBMC [1] = experiment: (§1) Induction of IP10 secretion in human PBMC; type: functional, cell-based
Method in brief: (§2)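 Human PBMCs (5×10^6/mL; 1×10^6 per well) were cultured 24 h with TLR9 agonist 5 µg/mL or TLR7/8 agonist 100 µg/mL, alone or with antagonist at 1:4. Compounds were dissolved in PBS. Supernatant cytokines were measured by Luminex human 25-plex bead assay. One representative donor of six.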

PBMC [2] = experiment: Induction of MIP1beta secretion in human PBMC; type: functional, cell-based; method in brief: as §2
PBMC [3] = experiment: Induction of MCP1 secretion in human PBMC; type: functional, cell-based; method in brief: as §2
PBMC [4] = experiment: Induction of IL6 secretion in human PBMC; type: functional, cell-based; method in brief: as §2
PBMC [5] = experiment: Induction of IFNalpha secretion in human PBMC; type: functional, cell-based; method in brief: as §2
PBMC [6] = experiment: Induction of TNFalpha secretion in human PBMC; type: functional, cell-based; method in brief: as §2
PBMC [7] = experiment: Induction of IL12 secretion in human PBMC; type: functional, cell-based; method in brief: as §2
PBMC [8] = experiment: Induction of IFN-gamma secretion in human PBMC; type: functional, cell-based; method in brief: as §2
PBMC [9] = experiment: as §1; type: functional, cell-based; method in brief: as §2; remark: listed apart in the source
PBMC [10] = experiment: Induction of MIG secretion in human PBMC; type: functional, cell-based; method in brief: as §2
[11] = target: Toll-like receptor 7 (Homo sapiens) (UniProt Q9NYK1); experiment: Agonist activity at TLR7/8 in human PBMC assessed as NF-kappaB activation at 100 ug/mL
Toll-like receptor 7 (Homo sapiens), sequence (Q9NYK1 whole entry, looked up): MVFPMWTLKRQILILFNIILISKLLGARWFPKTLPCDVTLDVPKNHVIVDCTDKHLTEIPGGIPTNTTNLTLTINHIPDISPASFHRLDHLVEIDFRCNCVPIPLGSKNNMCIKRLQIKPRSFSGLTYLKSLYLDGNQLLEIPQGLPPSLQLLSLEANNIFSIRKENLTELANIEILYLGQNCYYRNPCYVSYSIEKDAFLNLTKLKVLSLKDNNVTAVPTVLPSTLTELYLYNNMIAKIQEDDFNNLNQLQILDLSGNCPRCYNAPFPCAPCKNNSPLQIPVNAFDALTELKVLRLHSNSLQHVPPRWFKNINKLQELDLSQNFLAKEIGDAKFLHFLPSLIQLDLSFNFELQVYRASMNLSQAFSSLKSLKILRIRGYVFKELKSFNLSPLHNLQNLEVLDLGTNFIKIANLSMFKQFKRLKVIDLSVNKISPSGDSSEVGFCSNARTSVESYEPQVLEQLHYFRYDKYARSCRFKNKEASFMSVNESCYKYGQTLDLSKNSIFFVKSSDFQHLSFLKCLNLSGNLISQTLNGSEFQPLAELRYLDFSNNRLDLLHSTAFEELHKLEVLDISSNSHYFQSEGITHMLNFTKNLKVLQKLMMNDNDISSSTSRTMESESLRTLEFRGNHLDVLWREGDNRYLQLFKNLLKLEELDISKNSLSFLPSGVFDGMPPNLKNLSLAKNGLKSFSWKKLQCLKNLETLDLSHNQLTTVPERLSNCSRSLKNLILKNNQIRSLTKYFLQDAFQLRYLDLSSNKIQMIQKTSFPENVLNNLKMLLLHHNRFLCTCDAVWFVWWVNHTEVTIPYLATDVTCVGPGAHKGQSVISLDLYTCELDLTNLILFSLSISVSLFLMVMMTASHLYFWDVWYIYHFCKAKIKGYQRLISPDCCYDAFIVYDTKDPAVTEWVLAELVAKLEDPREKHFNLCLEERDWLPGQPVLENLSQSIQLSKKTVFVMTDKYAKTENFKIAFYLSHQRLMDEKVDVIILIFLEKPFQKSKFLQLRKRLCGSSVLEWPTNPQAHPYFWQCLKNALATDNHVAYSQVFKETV

[12] = target: T1, Toll-like receptor 9 (Mus musculus) (UniProt Q9EQU3); experiment: Antagonist activity at mouse TLR9 expressed in HEK293 cells assessed as inhibition of 5'-CTATCTGTCGTTCTCTGT-3'-induced NF-kappaB activation by SEAP reporter gene assay; type: functional, cell-based
T1 sequence (whole entry): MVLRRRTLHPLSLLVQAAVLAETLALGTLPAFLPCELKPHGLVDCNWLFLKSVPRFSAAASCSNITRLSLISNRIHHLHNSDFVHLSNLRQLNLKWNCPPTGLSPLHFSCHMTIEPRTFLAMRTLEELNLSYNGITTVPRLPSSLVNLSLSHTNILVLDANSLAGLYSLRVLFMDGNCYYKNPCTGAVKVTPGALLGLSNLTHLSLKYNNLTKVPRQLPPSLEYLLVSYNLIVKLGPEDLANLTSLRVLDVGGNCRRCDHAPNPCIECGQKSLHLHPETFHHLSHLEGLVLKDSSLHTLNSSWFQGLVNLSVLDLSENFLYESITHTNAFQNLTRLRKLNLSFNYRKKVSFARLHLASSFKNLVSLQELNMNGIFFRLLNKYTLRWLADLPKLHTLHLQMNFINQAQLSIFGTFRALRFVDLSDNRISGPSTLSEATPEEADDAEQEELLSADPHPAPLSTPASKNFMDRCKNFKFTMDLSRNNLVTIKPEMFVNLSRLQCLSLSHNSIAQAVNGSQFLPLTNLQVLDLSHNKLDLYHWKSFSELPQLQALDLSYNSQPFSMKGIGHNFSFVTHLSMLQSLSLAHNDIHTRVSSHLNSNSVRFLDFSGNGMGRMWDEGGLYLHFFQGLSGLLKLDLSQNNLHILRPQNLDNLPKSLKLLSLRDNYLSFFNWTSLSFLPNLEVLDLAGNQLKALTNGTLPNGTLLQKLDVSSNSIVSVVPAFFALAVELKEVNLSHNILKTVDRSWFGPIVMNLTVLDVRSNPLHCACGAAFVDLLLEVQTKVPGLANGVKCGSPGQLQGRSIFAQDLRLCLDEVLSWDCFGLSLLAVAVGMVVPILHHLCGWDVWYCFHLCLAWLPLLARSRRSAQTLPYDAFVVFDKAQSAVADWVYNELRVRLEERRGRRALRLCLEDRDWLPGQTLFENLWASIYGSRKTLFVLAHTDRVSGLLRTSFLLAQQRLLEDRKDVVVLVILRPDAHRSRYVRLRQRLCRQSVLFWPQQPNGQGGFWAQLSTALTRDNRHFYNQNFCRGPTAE
Method in brief: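 Mouse TLR9-HEK293 cells were transfected with a SEAP reporter for 6 h. They were then stimulated for 18 h with agonist (0.25 or 0.5 µg/mL) plus increasing antagonist concentrations or set agonist:antagonist ratios. Quanti-Blue read-out, reported as % NF-κB activity with agonist alone as 100%.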

[13] = target: T1, Toll-like receptor 9 (Mus musculus); experiment: Agonist activity at mouse TLR9 expressed in HEK293 cells assessed as activation of NF-kappaB at 10 ug/mL by SEAP reporter gene assay; type: functional, cell-based
Method in brief: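 HEK293 cells stably expressing mouse TLR9 were transiently transfected with a SEAP reporter for 6 h. Compounds were added at 10 µg/mL for 18 h. SEAP was read with Quanti-Blue substrate and expressed as fold change in NF-κB activity.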

[14] = target: T2, Toll-like receptor 9 (Homo sapiens) (UniProt Q9NR96); experiment: Antagonist activity at TLR9 in human PBMC assessed as inhibition of 5'-TCTGTCRTTCT-X-TCTTRCTGTCT-5'-induced NF-kappaB activation at 40 ug/mL treated 1 hr before induction measured after 2 hrs; type: functional
T2 sequence (whole entry): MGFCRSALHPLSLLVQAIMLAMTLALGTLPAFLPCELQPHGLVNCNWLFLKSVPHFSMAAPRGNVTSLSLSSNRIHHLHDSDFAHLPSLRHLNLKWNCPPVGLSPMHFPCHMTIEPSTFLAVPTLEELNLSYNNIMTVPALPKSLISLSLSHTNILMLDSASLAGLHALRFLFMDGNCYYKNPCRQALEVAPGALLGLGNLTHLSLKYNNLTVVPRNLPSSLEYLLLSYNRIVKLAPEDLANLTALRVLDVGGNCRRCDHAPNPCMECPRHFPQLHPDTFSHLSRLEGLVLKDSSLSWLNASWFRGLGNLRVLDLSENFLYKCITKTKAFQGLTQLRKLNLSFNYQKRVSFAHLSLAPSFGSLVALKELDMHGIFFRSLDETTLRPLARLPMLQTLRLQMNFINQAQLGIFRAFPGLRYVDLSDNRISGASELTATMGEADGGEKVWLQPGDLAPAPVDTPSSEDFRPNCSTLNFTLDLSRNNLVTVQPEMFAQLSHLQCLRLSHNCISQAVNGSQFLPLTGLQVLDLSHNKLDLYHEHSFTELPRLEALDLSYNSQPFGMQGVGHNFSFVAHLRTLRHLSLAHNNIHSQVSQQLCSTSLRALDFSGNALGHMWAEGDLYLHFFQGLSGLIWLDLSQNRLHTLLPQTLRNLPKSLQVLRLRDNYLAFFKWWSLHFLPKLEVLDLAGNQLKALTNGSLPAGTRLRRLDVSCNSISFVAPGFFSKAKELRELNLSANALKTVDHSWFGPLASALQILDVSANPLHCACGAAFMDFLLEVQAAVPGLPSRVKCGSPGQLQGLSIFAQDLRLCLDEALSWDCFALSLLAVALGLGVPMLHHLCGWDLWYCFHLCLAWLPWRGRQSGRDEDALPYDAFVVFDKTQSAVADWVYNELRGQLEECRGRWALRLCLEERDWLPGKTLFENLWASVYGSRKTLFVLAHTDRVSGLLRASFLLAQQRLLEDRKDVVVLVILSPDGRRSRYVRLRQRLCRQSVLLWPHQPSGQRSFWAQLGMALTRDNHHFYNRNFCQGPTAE
Method in brief: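 Human PBMCs plated at 1×10^7 cells/well were preincubated with antagonist at the indicated concentrations for 1 h. TLR9 or TLR7/8 agonist was then added for 2 h. Nuclear extracts were analysed for NF-κB by EMSA. One representative donor of three.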

PBMC [15] = experiment: Inhibition of 5'-TCTGTCRTTCT-X-TCTTRCTGTCT-5'-induced cytokines secretion in human PBMC at 1:5 agonist to drug ratio; type: functional, cell-based
Method in brief: (§3)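 Human PBMCs isolated from healthy volunteer blood by Ficoll gradient, cultured at 1×10^6/200 μL in supplemented RPMI 1640 with 10% heat-inactivated FBS. Treated for 24 h with agonist and/or antagonist dissolved in PBS; TLR9 agonist at 5 μg/mL, TLR7/8 agonist at 100 μg/mL. Supernatant cytokines/chemokines by Luminex human 25-plex bead assay; unstimulated cells as control.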

PBMC [16] = experiment: Inhibition of 5'-UGCUGUUCUG-X-GUCUUGUCGU-5'-induced cytokines secretion in human PBMC at 1:5 agonist to drug ratio; type: functional, cell-based; method in brief: as §3
PBMC [17] = experiment: Inhibition of 5'-TCTGTCRTTCT-X-TCTTRCTGTCT-5'-induced chemokines secretion in human PBMC at 1:5 agonist to drug ratio; type: functional, cell-based; method in brief: as §3
PBMC [18] = experiment: Inhibition of 5'-UGCUGUUCUG-X-GUCUUGUCGU-5'-induced chemokines secretion in human PBMC at 1:5 agonist to drug ratio; type: functional, cell-based; method in brief: as §3
PBMC [19] = experiment: Inhibition of 5'-TCTGTCRTTCT-X-TCTTRCTGTCT-5'-induced human PBMC proliferation treated 72 hrs before induction; type: functional, cell-based
[20] = target: Toll-like receptor 7 (Homo sapiens) (UniProt Q9NYK1); experiment: Antagonist activity at TLR7/8 in human PBMC assessed as inhibition of 5'-UGCUGUUCUG-X-GUCUUGUCGU-5'-induced NF-kappaB activation in human PBMC at 400 ug/mL treated 1 hr before induction measured after 2 hrs

Compound	Activity (PBMC [1])	Activity (PBMC [2])	Activity (PBMC [3])	Activity (PBMC [4])	Activity (PBMC [5])	Activity (PBMC [6])	Activity (PBMC [7])	Activity (PBMC [8])	Activity (PBMC [9])	Activity (PBMC [10])	Activity [11]	Activity [12]	Activity [13]	Activity [14]	Activity (PBMC [15])	Activity (PBMC [16])	Activity (PBMC [17])	Activity (PBMC [18])	Activity (PBMC [19])	Activity [20]
Nc1ccn([C@@H]2O[C@H](COP(=O)(S)O[C@H]3[C@@H](O)[C@H](n4ccc(=O)[nH]c4=O)O[C@@H]3COP(=O)(S)O[C@H]3[C@@H](O)[C@H](n4ccc(=O)[nH]c4=O)O[C@@H]3COP(=O)(S)O[C@H]3[C@@H](O)[C@H](n4ccc5c(=O)[nH]c(N)nc54)O[C@@H]3COP(=O)(S)O[C@H]3[C@@H](O)[C@H](n4ccc(=O)[nH]c4=O)O[C@@H]3COP(=O)(S)O[C@H]3[C@@H](O)[C@H](n4ccc(N)nc4=O)O[C@@H]3COP(=O)(S)O[C@H]3[C@@H](O)[C@H](n4ccc5c(=O)[nH]c(N)nc54)O[C@@H]3COP(=O)(S)O[C@H]3[C@@H](O)[C@H](n4ccc(=O)[nH]c4=O)O[C@@H]3CO)[C@@H](OP(=O)(S)OC[C@H]3O[C@@H](n4ccc(=O)[nH]c4=O)[C@H](O)[C@@H]3OP(=O)(S)OC[C@H]3O[C@@H](n4ccc5c(=O)[nH]c(N)nc54)[C@H](O)[C@@H]3OP(=O)(S)OCC(O)COP(=O)(S)O[C@H]3[C@@H](O)[C@H](n4ccc5c(=O)[nH]c(N)nc54)O[C@@H]3COP(=O)(S)O[C@H]3[C@@H](O)[C@H](n4ccc(=O)[nH]c4=O)O[C@@H]3COP(=O)(S)O[C@H]3[C@@H](O)[C@H](n4ccc(N)nc4=O)O[C@@H]3COP(=O)(S)O[C@H]3[C@@H](O)[C@H](n4ccc(=O)[nH]c4=O)O[C@@H]3COP(=O)(S)O[C@H]3[C@@H](O)[C@H](n4ccc(=O)[nH]c4=O)O[C@@H]3COP(=O)(S)O[C@H]3[C@@H](O)[C@H](n4ccc5c(=O)[nH]c(N)nc54)O[C@@H]3COP(=O)(S)O[C@H]3[C@@H](O)[C@H](n4ccc(=O)[nH]c4=O)O[C@@H]3COP(=O)(S)O[C@H]3[C@@H](O)[C@H](n4ccc(N)nc4=O)O[C@@H]3COP(=O)(S)O[C@H]3[C@@H](O)[C@H](n4ccc5c(=O)[nH]c(N)nc54)O[C@@H]3COP(=O)(S)O[C@H]3[C@@H](O)[C@H](n4ccc(=O)[nH]c4=O)O[C@@H]3CO)[C@H]2O)c(=O)n1 (stereo not given in full)	Active	Active	Active	Active	Active	Active	Active	Active	Active	Active	Active									
CO[C@@H]1[C@H](OP(=O)(S)OC[C@H]2O[C@@H](n3ccc(N)nc3=O)C[C@@H]2OP(=O)(S)OC[C@H]2O[C@@H](n3ccc4c(=O)[nH]c(N)nc43)C[C@@H]2OP(=O)(S)OC[C@H]2O[C@@H](n3cc(C)c(=O)[nH]c3=O)C[C@@H]2OP(=O)(S)OC[C@H]2O[C@@H](n3cc(C)c(=O)[nH]c3=O)C[C@@H]2OP(=O)(S)OC[C@H]2O[C@@H](n3ccc(N)nc3=O)C[C@@H]2OP(=O)(S)OC[C@H]2O[C@@H](n3cc(C)c(=O)[nH]c3=O)C[C@@H]2OP(=O)(S)OC[C@H]2O[C@@H](n3ccc(N)nc3=O)C[C@@H]2OP(=O)(S)OC[C@H]2O[C@@H](n3cc(C)c(=O)[nH]c3=O)C[C@@H]2OP(=O)(S)OC[C@H]2O[C@@H](n3cnc4c(=O)[nH]c(N)nc43)C[C@@H]2OP(=O)(S)OC[C@H]2O[C@@H](n3cc(C)c(=O)[nH]c3=O)C[C@@H]2O)[C@@H](COP(=O)(S)O[C@H]2[C@@H](OC)[C@H](n3cnc4c(=O)[nH]c(N)nc43)O[C@@H]2COP(=O)(S)O[C@H]2C[C@H](n3cc(C)c(=O)[nH]c3=O)O[C@@H]2COP(=O)(S)O[C@H]2C[C@H](n3ccc(N)nc3=O)O[C@@H]2COP(=O)(S)O[C@H]2C[C@H](n3cc(C)c(=O)[nH]c3=O)O[C@@H]2COP(=O)(S)O[C@H]2C[C@H](n3cnc4c(N)ncnc43)O[C@@H]2COP(=O)(S)O[C@H]2C[C@H](n3cc(C)c(=O)[nH]c3=O)O[C@@H]2COP(=O)(S)O[C@@H]2[C@H](O)[C@@H](n3ccc(N)nc3=O)O[C@H]2CO)O[C@H]1n1ccc(=O)[nH]c1=O (stereo not given in full)	inactive	inactive	inactive	inactive	inactive	inactive	inactive	inactive	inactive	inactive		Active	inactive	Active	Active	Active	Active	Active	Active	Active
